# Compound activity from PubChem BioAssay.
# This is a sample that favours compounds with a hit; in the whole collection about 12% have one here.
# ABCG2 block: human ABCG2 inhibition, ABCB1 as counter-screen. Q9UNQ0. IgMXP3 cells, JC-1 efflux, flow cytometry. inhibition, % at 6.6 µM. actives 0.1% (n = 190,000). AID 1325;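 active means inhibition above 80%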;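 further: 0% = DMSO and 100% = nicardipine control wells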
# Target sequence (Q9UNQ0 whole entry, looked up): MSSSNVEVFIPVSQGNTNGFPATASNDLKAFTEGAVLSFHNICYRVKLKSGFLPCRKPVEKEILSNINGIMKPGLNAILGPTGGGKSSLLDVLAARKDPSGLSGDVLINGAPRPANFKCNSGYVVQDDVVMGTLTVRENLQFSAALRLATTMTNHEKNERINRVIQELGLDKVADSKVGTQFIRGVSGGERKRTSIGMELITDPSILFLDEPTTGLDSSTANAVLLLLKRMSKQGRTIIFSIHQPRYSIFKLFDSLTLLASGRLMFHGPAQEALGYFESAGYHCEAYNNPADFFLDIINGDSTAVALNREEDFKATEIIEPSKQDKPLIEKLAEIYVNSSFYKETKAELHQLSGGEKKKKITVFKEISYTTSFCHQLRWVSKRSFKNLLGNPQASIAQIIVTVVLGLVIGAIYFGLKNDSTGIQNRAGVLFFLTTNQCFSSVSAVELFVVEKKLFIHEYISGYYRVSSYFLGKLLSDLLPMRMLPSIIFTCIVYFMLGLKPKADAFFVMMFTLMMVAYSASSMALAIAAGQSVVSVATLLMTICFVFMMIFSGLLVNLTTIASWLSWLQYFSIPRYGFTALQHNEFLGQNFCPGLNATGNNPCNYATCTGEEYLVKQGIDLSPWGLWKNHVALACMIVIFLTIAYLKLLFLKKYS
#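 Measure – % inhibition of efflux relative to nicardipine and DMSO · Test system – ABCG2 IgMXP3 and barcoded ABCB1 CCRF-Adr cell mix · Control set – nicardipine as high control, DMSO as low control · Compound – one concentration, 6.6 µM final · Signal – flow cytometry of retained JC-1 fluorescence · Timing – 10 min exposure at 25 °C with rotation, no wash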
# ABCB1 block: inhibitors of human ABCB1 transporter, ABCG2 counter-screen; actives 0.067% (n = 190,000); AID 1326; P08183; CCRF-Adr cells, JC-1 efflux, flow cytometry; inhibition, % at 6.6 µM; in the data active means inhibition above about 40%;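 further: 0% = vehicle and 100% = reference inhibitor; higher value means more JC-1 retained so stronger ABCB1 efflux block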
# WT yeast gro inh: growth inhibition of WT yeast, mitochondrial fusion screen | AID 1362 | actives 2.1% (n = 190,000) | inhibition, % at 10 µM | mitochondrial fusion phenotypic screen, WT strain; in the data active means inhibition above about 58%; tested in S. cerevisiae
# RAM network inh: blocks the yeast RAM network; S. cerevisiae dse1pr::URA3 reporter, 5-FOA growth OD615, 2 d; analog-sensitive cbk1-as2 kinase mutant strain; inhibition, % at 50 µM; actives 1.8% (n = 190,000);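 active means inhibition above a set limit, 3 SD over mean compound inhibition, cut at about 8.4% in these data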;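 further: 0% = DMSO-only wells with no growth and 100% = 10 µM 1-NA-PP1 full growth; inhibition rescues growth on 5-FOA so higher OD means more RAM inhibition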
# L major viab: inhibitors of Leishmania major promastigote growth | Leishmania major promastigotes, resazurin fluorescence viability | inhibition, % at 10 µM | actives 9% (n = 200,000); in the data active means inhibition above about 50%;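 further: promastigotes grown with compound for 44 hours at 28 °C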
# RAM efflux-def: RAM network inhibition, efflux-deficient strain. max inhibition, %. S. cerevisiae efflux-deficient reporter strain, 5-FOA growth OD615, 2 days. shares compounds with RAM network inh. 1,200 tested, under 10 active. AID 1305; call rule not given here;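 further: plate controls were vehicle for no effect and reference inhibitor for full effect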
# L major 1uM: blocks Leishmania major promastigote growth at 1 uM, repeat screen; L. major promastigote growth, resazurin fluorescence, 48 h; AID 1258; shares compounds with L major viab; actives 13% (n = 1,100); inhibition, % at 1 µM;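 active means inhibition above about 50% in both repeat tests, limit read from the data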
# ABCB1 confirm: confirmation of human ABCB1 transporter inhibitors, ABCG2 counter-screen; shares compounds with ABCG2 block; CCRF-Adr cells, JC-1 efflux, flow cytometry; inhibition, % at 6.6 µM; actives 7% (n = 270); AID 1451;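 active means inhibition of pump activity above 50%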;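 further: 0% = DMSO and 100% = nicardipine full pump inhibition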
# ABCG2 confirm: inhibits human ABCG2 efflux, confirmed at single point; inhibition, % at 6.6 µM; actives 6% (n = 270); IgMXP3 cells, JC-1 efflux, flow cytometry; shares compounds with ABCG2 block;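 active means inhibition above 50%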;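 further: 0% = DMSO wells and 100% = nicardipine pump inhibitor wells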
# IgMXP3 fluor: IgMXP3 autofluorescence flag for ABCG2 confirmation; fluorescence at 6.6 µM; actives 30% (n = 270); shares compounds with ABCG2 block; IgMXP3 cells, compound autofluorescence 488/530 nm, flow; stronger effect = higher value;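 active means fluorescence in ABCG2-expressing cells above the plate's control-well mean plus 3 SD, cut at about 15 in these data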;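 further: median cell fluorescence with compound minus that of DMSO-treated control cells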
# CCRF-Adr fluor: counter-screen for ABCB1 inhibitors: compound fluorescence in CCRF-Adr cells. shares compounds with ABCG2 block. compound autofluorescence 488/530 nm, flow cytometry; stronger effect = higher value. fluorescence at 6.6 µM. actives 30% (n = 270);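 active means fluorescence beyond the plate control mean plus 3 SD, with a fluorescence-to-maximum score over 2, cut at about 25 in these data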
# The depositor's hits bear a star; / = no result given.
SMILES,ABCG2 block,ABCB1 block,WT yeast gro inh,RAM network inh,L major viab,RAM efflux-def,others
COc1ccccc1N1CCN(C(=O)Cc2c(C(=O)O)[nH]c3ccc(Cl)cc23)CC1,10.7,1.5,10.6,1.6,-16.4,/,
CC(NS(=O)(=O)/C=C/c1ccccc1)c1ccccc1 (stereo not drawn),7.3,0.9,-22.0,-0.2,1.1,/,
CCOc1ccc(CNCCc2ccc(S(N)(=O)=O)cc2)cc1,-0.5,-0.1,1.1,0.8,19.5,/,
Cc1ccc(N2CCN(C(=O)c3cc(C(=O)c4ccccc4C)c[nH]3)CC2)c(C)c1,3.7,5.5,57.8,24.3*,8.7,2.0,
C=CCc1cccc(/C=N/NC(=O)CCC(=O)Nc2ccc(C)cc2)c1O,3.1,-0.2,-8.2,4.4,-1.5,/,
N#Cc1c(-c2ccccc2)ccnc1Oc1ccccc1,0.9,0.2,-20.2,3.4,-0.6,/,
CCCOC(=O)CSC1=C(C#N)C(c2ccccc2Cl)CC(=O)N1 (stereo not drawn),1.4,0.6,1.1,0.5,99.5*,/,L major 1uM=92.8*
CCCCn1c(NS(=O)(=O)c2ccc(C)cc2)c(S(=O)(=O)c2ccccc2)c2nc3ccccc3nc21,5.4,-0.3,-8.6,12.1*,-4.0,12.4,
CCOC(=O)C1=C(CP(=O)(c2ccccc2)c2ccccc2)NC(=O)NC1c1ccc(OC)cc1 (stereo not drawn),7.5,0.4,-12.9,-0.8,-4.3,/,
COc1cccc(/C=C(/C(=O)OCC(=O)NC2CCCC(C)C2C)c2ccccc2)c1 (stereo not drawn),78.8,9.1,33.7,20.2*,96.4*,5.6,ABCB1 confirm=4.5;ABCG2 confirm=23.3;IgMXP3 fluor=-1.44;CCRF-Adr fluor=-4.04
O=C1Nc2cc(Cl)c(Cl)cc2N(O)N1c1ccc(Cl)c(Cl)c1,1.9,0.3,18.6,2.7,-7.2,/,
COC(=O)CSc1nnc(CNC(=O)Cc2ccccc2)n1-c1ccccc1OC,7.9,-0.1,-17.4,-0.1,-3.4,/,
Cc1nnc(SC(C)C(=O)Nc2c(C)n(C)n(-c3ccccc3)c2=O)n1N (stereo not drawn),25.6,0.4,-3.3,2.5,0.6,/,
CCOC(=O)CSc1nc2ccccc2c(=O)n1CC1CCCC1,2.0,-0.1,30.1,17.6*,5.0,1.4,
COc1ccc(NC(=O)CCC(=O)OCc2ccc([N+](=O)[O-])cc2)cc1,2.8,0.4,14.5,1.4,-3.6,/,
CC(C)C(c1nnnn1Cc1ccccc1)N(Cc1ccco1)Cc1cccs1 (stereo not drawn),0.8,0.5,50.7,13.2*,21.5,3.6,
C=CCOC(=O)C1=C(C)NC(C)=C(C(=O)OCC=C)C1/C=C/c1ccccc1,9.0,1.7,50.3,15.1*,100.1*,5.5,
CCC(C(=O)Nc1sc(C(N)=O)c(C)c1C(=O)OC)c1ccccc1 (stereo not drawn),8.1,-0.8,-7.2,2.5,24.3,/,
Cn1cc(S(=O)(=O)N2CCCC(C(=O)O)C2)cn1 (stereo not drawn),-0.4,-0.8,-0.5,0.3,-5.2,/,
O=c1[nH]c(NC2CCCCC2)c([N+](=O)[O-])c(=O)[nH]1,1.9,0.1,-9.6,2.0,-7.5,/,
CCCCSc1nnc([C@H](CC(C)C)NC(=O)OC(C)(C)C)o1,0.0,0.1,5.8,16.4*,76.0*,1.6,L major 1uM=30.4
O=C(COc1ccccc1[N+](=O)[O-])NCCC1=CCCCC1,2.5,0.0,9.3,0.9,-1.0,/,
CCCCCn1c(=N)n(CC(O)COc2ccccc2OC)c2ccccc21 (stereo not drawn),-3.0,-3.1,4.9,0.1,83.3*,/,L major 1uM=6.5
CCC(C)c1ccc(NC(=S)NCc2ccccc2OC)cc1 (stereo not drawn),4.0,0.8,76.8*,11.5*,8.8,7.3,
COC(=O)Cc1ccc(N(Cc2ccccc2F)S(=O)(=O)c2ccc(Cl)cc2)cc1,9.9,0.1,68.8*,15.5*,-2.3,1.1,
SMILES,ABCG2 block,ABCB1 block,WT yeast gro inh,RAM network inh,L major viab,RAM efflux-def,others
COc1ccc(C(=S)N2CCOCC2)cc1OS(=O)(=O)c1ccccc1[N+](=O)[O-],2.4,0.5,-3.1,-0.2,1.6,/,
CC(=O)c1ccc(Oc2cnccn2)cc1,0.5,0.4,-9.3,2.8,-3.3,/,
Cc1ccc(N=C(NOCc2ccc(Cl)cc2Cl)c2nonc2N)c(C)c1,1.5,0.6,68.3*,12.6*,98.0*,6.1,L major 1uM=20.4
Cc1ccc(OCc2nc(C#N)c(NCc3ccc4c(c3)OCO4)o2)cc1,0.8,0.1,-18.3,14.5*,97.8*,1.5,L major 1uM=-17.9
O=C(Nc1cccnc1Cl)c1ccc2c(Cl)c3c(nc2c1)CCC3,5.0,0.9,17.3,12.2*,12.0,4.0,
COc1ccc(CSCC(=O)Nc2ccc(S(=O)(=O)N3CCCCCC3)cc2)cc1,4.5,0.5,41.0,14.3*,17.1,1.5,
N#Cc1ccsc1NC(=O)CN1CCN(Cc2ccccc2)CC1,3.5,1.2,-2.4,2.6,3.0,/,
Cc1ccc(S(=O)(=O)N(CC(=O)NCCSCc2ccco2)c2ccc(F)cc2)cc1,-1.7,-1.1,24.1,4.9,31.1,/,
COc1ccccc1CN=c1c([N+](=O)[O-])nn(-c2ccc3c(c2)OCCO3)n1O,11.2,1.7,10.1,3.8,98.1*,/,L major 1uM=13.8
CC1CCc2c(sc3ncnc(N4CCN(S(=O)(=O)c5cccc6nonc56)CC4)c23)C1 (stereo not drawn),/,/,/,/,14.4,/,
Cc1nn(Cc2ccccc2Cl)c(C)c1C(=O)NCCN1C(=O)S/C(=C\c2ccccc2)C1=O,2.3,1.5,-30.2,2.0,0.4,/,
CCOC(=O)CCNC(=O)N1CCCC(CNS(=O)(=O)c2cccs2)C1 (stereo not drawn),5.7,0.3,4.4,1.0,-6.8,/,
CCCNCc1cc(OC)c(OCc2ccccc2)cc1Br,4.8,-0.4,0.6,-0.1,38.0,/,
Cc1csc(NC(=O)CSc2nnc(-c3ccc(S(=O)(=O)N4CCCC4)cc3)o2)n1,1.0,0.1,-1.9,5.5,99.3*,/,L major 1uM=-3.0
Cc1cccc(-c2nsc(SCC(=O)c3ccc(Cl)cc3)n2)c1,-6.2,-0.3,36.6,2.5,-3.2,/,
CCOC(=O)c1c(C)oc2ccc(O)c(CN(C)C)c12,0.9,0.3,-10.9,1.6,0.8,/,
